Assay results from ChEMBL document CHEMBL4038328, “Structure-Guided Optimization of HIV Integrase Strand Transfer Inhibitors” (J Med Chem, 2017).

Tests used:
[1] = tested on: Human immunodeficiency virus 1; test: Selectivity ratio of EC50 for VSV-G pseudotyped HIV1 harboring integrase G140S/Q148H mutant infected in HOS cells to EC50 for VSV-G pseudotyped HIV1 harboring wild-type integrase infected in HOS cells; format: functional
Method in brief: (§1)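 Fold change is the EC50 against the mutant-IN vector divided by the EC50 against the WT-IN vector. Both come from the single-round luciferase infectivity assay in HOS cells, with a 3 h compound pretreatment followed by 48 h infection.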

[2] = tested on: Human immunodeficiency virus 1; test: Antiviral activity against VSV-G pseudotyped HIV1 harboring integrase Y143R mutant infected in HOS cells pretreated […] for 3 hrs followed by viral infection measured after 48 hrs by luciferase reporter gene assay relative to dolutegravir; format: functional
[3] = tested on: Human immunodeficiency virus 1; test: Selectivity ratio of EC50 for VSV-G pseudotyped HIV1 harboring integrase R263K mutant infected in HOS cells to EC50 for VSV-G pseudotyped HIV1 harboring wild-type integrase infected in HOS cells; format: functional; method in brief: as §1
[4] = tested on: Human immunodeficiency virus 1; test: Antiviral activity against VSV-G pseudotyped HIV1 harboring integrase H51Y mutant infected in HOS cells pretreated […] for 3 hrs followed by viral infection measured after 48 hrs by luciferase reporter gene assay relative to dolutegravir; format: functional
[5] = tested on: Human immunodeficiency virus 1; test: Antiviral activity against VSV-G pseudotyped HIV1 harboring integrase G118R mutant infected in HOS cells pretreated […] for 3 hrs followed by viral infection measured after 48 hrs by luciferase reporter gene assay; format: functional, cell-based; conditions: Human immunodeficiency virus 1, HOS
Method in brief: (§2)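 Single-round luciferase HIV-1 vector (pNLNgoMIVR−ΔLUC carrying WT or mutant IN) was pseudotyped with VSV-g by calcium phosphate co-transfection of 293 cells, and supernatant was harvested after 48 h. HOS cells were seeded at 4000/well in DMEM with 5% FBS and 5% newborn calf serum. They were pretreated 3 h at 37 °C with 5–0.0001 μM (11 serial dilutions), then infected for 48 h. Luminescence was normalized to untreated cells, and EC50 came from nonlinear regression.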

[6] = tested on: Human immunodeficiency virus 1; test: Antiviral activity against VSV-G pseudotyped HIV1 harboring integrase G140S/Q148H double mutant infected in HOS cells pretreated […] for 3 hrs followed by viral infection measured after 48 hrs by luciferase reporter gene assay; format: functional, cell-based; conditions: Human immunodeficiency virus 1, HOS; method in brief: as §2
[7] = tested on: Human immunodeficiency virus 1; test: Antiviral activity against VSV-G pseudotyped HIV1 harboring integrase T66I mutant infected in HOS cells pretreated […] for 3 hrs followed by viral infection measured after 48 hrs by luciferase reporter gene assay; format: functional, cell-based; conditions: Human immunodeficiency virus 1, HOS; method in brief: as §2
[8] = tested on: Human immunodeficiency virus 1; test: Antiviral activity against VSV-G pseudotyped HIV1 harboring wild-type integrase infected in HOS cells pretreated […] for 3 hrs followed by viral infection measured after 48 hrs by luciferase reporter gene assay; format: functional, cell-based; conditions: Human immunodeficiency virus 1, HOS; method in brief: as §2
[9] = tested on: Human immunodeficiency virus 1; test: Antiviral activity against VSV-G pseudotyped HIV1 harboring integrase G118R mutant infected in HOS cells pretreated […] for 3 hrs followed by viral infection measured after 48 hrs by luciferase reporter gene assay relative to dolutegravir; format: functional
[10] = tested on: Human immunodeficiency virus 1; test: Antiviral activity against VSV-G pseudotyped HIV1 harboring integrase H51Y/R263K double mutant infected in HOS cells pretreated […] for 3 hrs followed by viral infection measured after 48 hrs by luciferase reporter gene assay; format: functional, cell-based; conditions: Human immunodeficiency virus 1, HOS; method in brief: as §2
[11] = tested on: Human immunodeficiency virus 1; test: Selectivity ratio of EC50 for VSV-G pseudotyped HIV1 harboring integrase H51Y mutant infected in HOS cells to EC50 for VSV-G pseudotyped HIV1 harboring wild-type integrase infected in HOS cells; format: functional; method in brief: as §1
[12] = (§3) Cytotoxicity against HOS cells assessed as reduction in cell viability after 48 hrs by ATPLite luminescence assay; format: cell-based; conditions: human, HOS cells
Method in brief: (§4)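 HOS cells seeded at 4000 per well the day before, exposed to compounds over 250 to 0.05 μM at 37 °C for 48 h. ATP measured by luminescence after lysis and 20 min signal development at room temperature.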

[13] = tested on: Human immunodeficiency virus 1; test: Selectivity ratio of EC50 for VSV-G pseudotyped HIV1 harboring integrase E92Q mutant infected in HOS cells to EC50 for VSV-G pseudotyped HIV1 harboring wild-type integrase infected in HOS cells; format: functional; method in brief: as §1
[14] = tested on: Human immunodeficiency virus 1; test: Selectivity ratio of EC50 for VSV-G pseudotyped HIV1 harboring integrase T66I mutant infected in HOS cells to EC50 for VSV-G pseudotyped HIV1 harboring wild-type integrase infected in HOS cells; format: functional; method in brief: as §1
[15] = tested on: Human immunodeficiency virus 1; test: Antiviral activity against VSV-G pseudotyped HIV1 harboring integrase R263K mutant infected in HOS cells pretreated […] for 3 hrs followed by viral infection measured after 48 hrs by luciferase reporter gene assay relative to dolutegravir; format: functional
[16] = tested on: Human immunodeficiency virus 1; test: Antiviral activity against VSV-G pseudotyped HIV1 harboring integrase E92Q mutant infected in HOS cells pretreated […] for 3 hrs followed by viral infection measured after 48 hrs by luciferase reporter gene assay; format: functional, cell-based; conditions: Human immunodeficiency virus 1, HOS; method in brief: as §2
[17] = tested on: Human immunodeficiency virus 1; test: Selectivity ratio of EC50 for VSV-G pseudotyped HIV1 harboring integrase G118R mutant infected in HOS cells to EC50 for VSV-G pseudotyped HIV1 harboring wild-type integrase infected in HOS cells; format: functional; method in brief: as §1
[18] = tested on: Human immunodeficiency virus 1; test: Antiviral activity against VSV-G pseudotyped HIV1 harboring wild-type integrase infected in HOS cells pretreated […] for 3 hrs followed by viral infection measured after 48 hrs by luciferase reporter gene assay relative to dolutegravir; format: functional
[19] = tested on: Human immunodeficiency virus 1; test: Antiviral activity against VSV-G pseudotyped HIV1 harboring integrase R263K mutant infected in HOS cells pretreated […] for 3 hrs followed by viral infection measured after 48 hrs by luciferase reporter gene assay; format: functional, cell-based; conditions: Human immunodeficiency virus 1, HOS; method in brief: as §2
[20] = tested on: Human immunodeficiency virus 1; test: Selectivity ratio of EC50 for VSV-G pseudotyped HIV1 harboring integrase H51Y/R263K double mutant infected in HOS cells to EC50 for VSV-G pseudotyped HIV1 harboring wild-type integrase infected in HOS cells; format: functional; method in brief: as §1
[21] = tested on: Human immunodeficiency virus 1; test: Antiviral activity against VSV-G pseudotyped HIV1 harboring integrase N155H mutant infected in HOS cells pretreated […] for 3 hrs followed by viral infection measured after 48 hrs by luciferase reporter gene assay relative to dolutegravir; format: functional
[22] = tested on: Human immunodeficiency virus 1; test: Antiviral activity against VSV-G pseudotyped HIV1 harboring integrase Y143R mutant infected in HOS cells pretreated […] for 3 hrs followed by viral infection measured after 48 hrs by luciferase reporter gene assay; format: functional, cell-based; conditions: Human immunodeficiency virus 1, HOS; method in brief: as §2
[23] = Inhibition of HIV1 integrase strand transfer activity using 5'-end 32P labeled DNA substrate measured after 2 hrs by PAGE based phosphor imaging method; set-up: species or system Human immunodeficiency virus 1
Method in brief: (§5)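 Gel-based assay, Mg2+ cofactor: 400 nM integrase with 20 nM DNA substrate 5′-32P-labeled on transferred strand in 50 mM MOPS pH 7.2, 7.5 mM MgCl2, 14 mM 2-mercaptoethanol, inhibitor or DMSO; 2 h at 37 °C. Stopped with formamide/SDS loading buffer; products resolved on 16% denaturing polyacrylamide gels, quantified by phosphorimaging.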

[24] = tested on: Human immunodeficiency virus 1; test: Selectivity ratio of EC50 for VSV-G pseudotyped HIV1 harboring integrase Y143R mutant infected in HOS cells to EC50 for VSV-G pseudotyped HIV1 harboring wild-type integrase infected in HOS cells; format: functional; method in brief: as §1
[25] = tested on: Human immunodeficiency virus 1; test: Antiviral activity against VSV-G pseudotyped HIV1 harboring integrase H51Y mutant infected in HOS cells pretreated […] for 3 hrs followed by viral infection measured after 48 hrs by luciferase reporter gene assay; format: functional, cell-based; conditions: Human immunodeficiency virus 1, HOS; method in brief: as §2
[26] = tested on: Human immunodeficiency virus 1; test: Antiviral activity against VSV-G pseudotyped HIV1 harboring integrase N155H mutant infected in HOS cells pretreated […] for 3 hrs followed by viral infection measured after 48 hrs by luciferase reporter gene assay; format: functional, cell-based; conditions: Human immunodeficiency virus 1, HOS; method in brief: as §2
[27] = tested on: Human immunodeficiency virus 1; test: Antiviral activity against VSV-G pseudotyped HIV1 harboring integrase T66I mutant infected in HOS cells pretreated […] for 3 hrs followed by viral infection measured after 48 hrs by luciferase reporter gene assay relative to dolutegravir; format: functional
[28] = tested on: Human immunodeficiency virus 1; test: Antiviral activity against VSV-G pseudotyped HIV1 harboring integrase H51Y/R263K double mutant infected in HOS cells pretreated […] for 3 hrs followed by viral infection measured after 48 hrs by luciferase reporter gene assay relative to dolutegravir; format: functional
[29] = tested on: Human immunodeficiency virus 1; test: Antiviral activity against VSV-G pseudotyped HIV1 harboring integrase G140S/Q148H double mutant infected in HOS cells pretreated […] for 3 hrs followed by viral infection measured after 48 hrs by luciferase reporter gene assay relative to dolutegravir; format: functional
[30] = tested on: Human immunodeficiency virus 1; test: Antiviral activity against VSV-G pseudotyped HIV1 harboring integrase E92Q mutant infected in HOS cells pretreated […] for 3 hrs followed by viral infection measured after 48 hrs by luciferase reporter gene assay relative to dolutegravir; format: functional
[31] = Inhibition of HIV1 integrase 3' processing activity using 5'-end 32P labeled DNA substrate measured after 2 hrs by PAGE based phosphor imaging method; set-up: species or system Human immunodeficiency virus 1; method in brief: as §5
[32] = tested on: Human immunodeficiency virus 1; test: Selectivity ratio of EC50 for VSV-G pseudotyped HIV1 harboring integrase N155H mutant infected in HOS cells to EC50 for VSV-G pseudotyped HIV1 harboring wild-type integrase infected in HOS cells; format: functional; method in brief: as §1
HOS = test: as §3; format: cell-based; conditions: human, hos, 48 h; method in brief: as §4

| SMILES | Ratio EC50 [1] | Ratio EC50 [3] | EC50 [5] [nM] | EC50 [6] [nM] | EC50 [7] [nM] | EC50 [8] [nM] | EC50 [10] [nM] | Ratio EC50 [11] | Ratio EC50 [13] | Ratio EC50 [14] | EC50 [16] [nM] | Ratio EC50 [17] | EC50 [19] [nM] | Ratio EC50 [20] | EC50 [22] [nM] | IC50 [23] [nM] | Ratio EC50 [24] | EC50 [25] [nM] | EC50 [26] [nM] | IC50 [31] [nM] | further results |
| --- | --- | --- | --- | --- | --- | --- | --- | --- | --- | --- | --- | --- | --- | --- | --- | --- | --- | --- | --- | --- | --- |
| Nc1c(C(=O)NCc2ccc(F)cc2F)c(=O)n(O)c2ncc(CCCCCO)cc12 | 7 | 2 | 5.3 | 9.4 | 0.93 | 1.3 | 2.6 | 3 | 3 | 0.7 | 3.8 | 4 | 2.6 | 2 | 3 | 2.7 | 2 | 3.8 | 2.4 | 8200 | fold change (FC) [2]: 0.71; fold change (FC) [4]: 1.19; fold change (FC) [9]: 0.41; CC50 at 48 h [12]: > 250000 nM; fold change (FC) [15]: 0.24; fold change (FC) [18]: 0.81; fold change (FC) [21]: 0.67; fold change (FC) [27]: 1.03; fold change (FC) [28]: 0.16; fold change (FC) [29]: 1.62; fold change (FC) [30]: 1.65; Ratio EC50 [32]: 2 |
| O=C(NCc1ccc(F)cc1F)c1c(NCCO)c2cc(CCCCCO)cnc2n(O)c1=O | 1 | 1 | 24 | 16 | 1.9 | 13 | 31 | 0.8 | 0.5 | 0.1 | 6.5 | 2 | 18 | 2 | 12 | 2.5 | 0.9 | 11 | 15 | 4000 | CC50 (HOS): > 250000 nM; Ratio EC50 [32]: 1 |
